ChEMBL document CHEMBL3232897, “Synthesis, antiproliferative and antibacterial activity of new amides of salinomycin” (Bioorg Med Chem Lett, 2014)
Converted amounts (≈) assume the structure as drawn.

How the values were obtained:
[1] = Antiproliferative activity against human LoVo/DX cells; assay type: functional, cell-based
Summary of the method: (§1)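 IC50 is the concentration giving 50% growth inhibition, reported as mean with SD. HL-60/vinc and LoVo/DX are drug-resistant (MDR) sublines of HL-60 and LoVo. BALB/3T3 is a normal murine embryonic fibroblast line.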

[2] = Selectivity index, ratio of IC50 for mouse BALB/3T3 cells to IC50 for human LoVo/DX cells; assay type: functional
Summary of the method: (§2)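 Selectivity index is the IC50 in normal murine embryonic fibroblasts (BALB/3T3) divided by the IC50 in the respective cancer line (HL-60, HL-60/vinc, LoVo or LoVo/DX). Each IC50 is the concentration giving 50% growth inhibition. SI >1.0 is taken as favourable.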

HL-60 [3] = test: Selectivity index, ratio of IC50 for mouse BALB/3T3 cells to IC50 for human HL60 cells; assay type: functional; summary of the method: as §2
[4] = Selectivity index, ratio of IC50 for mouse BALB/3T3 cells to IC50 for human HL60/Vinc cells; assay type: functional; summary of the method: as §2
[5] = Antiproliferative activity against human HL60/Vinc cells; assay type: functional, cell-based; summary of the method: as §1
HL-60 [6] = test: Resistance index, ratio of IC50 for human HL60/Vinc cells to IC50 for human HL60 cells; assay type: functional
Summary of the method: (§3)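 Index of resistance is the IC50 in the resistant subline (HL-60/vinc or LoVo/DX) divided by the IC50 in its parental line (HL-60 or LoVo). Each IC50 is the concentration giving 50% growth inhibition. Bands are 0–2 sensitive, 2–10 moderate, above 10 strongly resistant.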

LoVo [7] = test: Antiproliferative activity against human LoVo cells; assay type: functional, cell-based; summary of the method: as §1
LoVo [8] = test: Resistance index, ratio of IC50 for human LoVo/DX cells to IC50 for human LoVo cells; assay type: functional; summary of the method: as §3
HL-60 [9] = test: Antiproliferative activity against human HL60 cells; assay type: functional, cell-based; summary of the method: as §1
LoVo [10] = test: Selectivity index, ratio of IC50 for mouse BALB/3T3 cells to IC50 for human LoVo cells; assay type: functional; summary of the method: as §2
BALB/3T3 = test: Antiproliferative activity mouse BALB/3T3 cells; assay type: cell-based; summary of the method: as §1
Staphylococcus aureus [11] = test: Antibacterial activity against Staphylococcus aureus ATCC 25923; assay type: functional
[12] = system: Staphylococcus epidermidis; test: Antibacterial activity against methicillin-resistant Staphylococcus epidermidis 461/11; assay type: functional
Summary of the method: (§4)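 In vitro antibacterial test on Staphylococcus strains, including MRSE clinical isolates. Read-outs were growth inhibition zone (mm) and MIC (µg/ml). Ciprofloxacin was the reference antibiotic.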

[13] = system: Staphylococcus epidermidis; test: Antibacterial activity against methicillin-resistant Staphylococcus epidermidis 469/11; assay type: functional; summary of the method: as §4
Staphylococcus aureus [14] = test: Antibacterial activity against Staphylococcus aureus ATCC 29213; assay type: functional
[15] = system: Staphylococcus epidermidis; test: Antibacterial activity against Staphylococcus epidermidis ATCC 35984; assay type: functional; summary of the method: as §4
[16] = system: Staphylococcus epidermidis; test: Antibacterial activity against methicillin-resistant Staphylococcus epidermidis 467/11; assay type: functional; summary of the method: as §4
[17] = system: Staphylococcus epidermidis; test: Antibacterial activity against methicillin-resistant Staphylococcus epidermidis 489/11; assay type: functional; summary of the method: as §4
[18] = system: Staphylococcus epidermidis; test: Antibacterial activity against methicillin-resistant Staphylococcus epidermidis 459/11; assay type: functional; summary of the method: as §4
[19] = system: Staphylococcus epidermidis; test: Antibacterial activity against methicillin-resistant Staphylococcus epidermidis 470/11; assay type: functional; summary of the method: as §4
Staphylococcus aureus [20] = test: Antibacterial activity against Staphylococcus aureus NCTC 4163; assay type: functional
[21] = system: Staphylococcus epidermidis; test: Antibacterial activity against Staphylococcus epidermidis ATCC 12228; assay type: functional; summary of the method: as §4
Staphylococcus aureus [22] = test: Antibacterial activity against Staphylococcus aureus ATCC 6538; assay type: functional
[23] = system: Staphylococcus epidermidis; test: Antibacterial activity against methicillin-resistant Staphylococcus epidermidis 488/11; assay type: functional; summary of the method: as §4
[24] = system: Staphylococcus epidermidis; test: Antibacterial activity against methicillin-resistant Staphylococcus epidermidis 468/11; assay type: functional; summary of the method: as §4
[25] = system: Staphylococcus epidermidis; test: Antibacterial activity against methicillin-resistant Staphylococcus epidermidis 460/11; assay type: functional; summary of the method: as §4
[26] = system: Staphylococcus epidermidis; test: Antibacterial activity against methicillin-resistant Staphylococcus epidermidis 466/11; assay type: functional; summary of the method: as §4

| Compound | IC50 (LoVo [7]) [µM] | IC50 (HL-60 [9]) [µM] | IC50 [1] [µM] | Ratio IC50 [2] | Ratio IC50 (HL-60 [3]) | Ratio IC50 [4] | IC50 [5] [µM] | Ratio IC50 (HL-60 [6]) | Ratio IC50 (LoVo [8]) | Ratio IC50 (LoVo [10]) | IC50 (BALB/3T3) [µM] | other results |
| --- | --- | --- | --- | --- | --- | --- | --- | --- | --- | --- | --- | --- |
| CC[C@@H](C(=O)[C@@H](C)[C@@H](O)[C@H](C)[C@@H]1O[C@@H]([C@@H](CC)C(=O)NCCCCN)CC[C@@H]1C)[C@H]1O[C@]2(C=C[C@@H](O)[C@]3(CC[C@@](C)([C@H]4CC[C@](O)(CC)[C@H](C)O4)O3)O2)[C@H](C)C[C@@H]1C | 21.9 | 3.7 | 12.6 | 2.78 | 9.47 | 1.52 | 23.1 | 6.22 | 0.58 | 1.6 | 35.1 | MIC (Staphylococcus aureus [11]): 32 µg/mL (≈ 39 µM); MIC [12]: 64 µg/mL (≈ 77.9 µM); MIC [13]: 64 µg/mL (≈ 77.9 µM); MIC (Staphylococcus aureus [14]): 64 µg/mL (≈ 77.9 µM); MIC [15]: 32 µg/mL (≈ 39 µM); MIC [16]: 32 µg/mL (≈ 39 µM); MIC [17]: 32 µg/mL (≈ 39 µM); MIC [18]: 32 µg/mL (≈ 39 µM); MIC [19]: 64 µg/mL (≈ 77.9 µM); MIC (Staphylococcus aureus [20]): 32 µg/mL (≈ 39 µM); MIC [21]: 64 µg/mL (≈ 77.9 µM); MIC (Staphylococcus aureus [22]): 32 µg/mL (≈ 39 µM); MIC [23]: 64 µg/mL (≈ 77.9 µM); MIC [24]: 32 µg/mL (≈ 39 µM); MIC [25]: 64 µg/mL (≈ 77.9 µM); MIC [26]: 64 µg/mL (≈ 77.9 µM) |
| CC[C@@H](C(=O)[C@@H](C)[C@@H](O)[C@H](C)[C@@H]1O[C@@H]([C@@H](CC)C(=O)Nc2ccc(NC(=O)[C@H](CC)[C@H]3CC[C@H](C)[C@H]([C@@H](C)[C@H](O)[C@H](C)C(=O)[C@H](CC)[C@H]4O[C@]5(C=C[C@@H](O)[C@]6(CC[C@@](C)([C@H]7CC[C@](O)(CC)[C@H](C)O7)O6)O5)[C@H](C)C[C@@H]4C)O3)cc2)CC[C@@H]1C)[C@H]1O[C@]2(C=C[C@@H](O)[C@]3(CC[C@@](C)([C@H]4CC[C@](O)(CC)[C@H](C)O4)O3)O2)[C@H](C)C[C@@H]1C | 8.1 | 2 | 2.8 | 7.2 | 10.07 | 1.26 | 16.1 | 7.99 | 0.35 | 2.49 | 20.2 |  |
| O=C(O)c1cn(C2CC2)c2cc(N3CCNCC3)c(F)cc2c1=O [CIPROFLOXACIN] |  |  |  |  |  |  |  |  |  |  |  | MIC [12]: 0.25 µg/mL (≈ 0.754 µM); MIC [13]: 8 µg/mL (≈ 24.1 µM); MIC (Staphylococcus aureus [14]): 0.5 µg/mL (≈ 1.51 µM); MIC [15]: 0.125 µg/mL (≈ 0.377 µM); MIC [16]: 16 µg/mL (≈ 48.3 µM); MIC [17]: 0.25 µg/mL (≈ 0.754 µM); MIC [18]: 16 µg/mL (≈ 48.3 µM); MIC [19]: 0.125 µg/mL (≈ 0.377 µM); MIC (Staphylococcus aureus [20]): 0.25 µg/mL (≈ 0.754 µM); MIC [21]: 0.25 µg/mL (≈ 0.754 µM); MIC (Staphylococcus aureus [22]): 0.25 µg/mL (≈ 0.754 µM); MIC [23]: 16 µg/mL (≈ 48.3 µM); MIC [24]: 16 µg/mL (≈ 48.3 µM); MIC [25]: 0.125 µg/mL (≈ 0.377 µM); MIC [26]: 2 µg/mL (≈ 6.04 µM) |
| CC[C@@H](C(=O)[C@@H](C)[C@@H](O)[C@H](C)[C@@H]1O[C@@H]([C@@H](CC)C(=O)NCCc2ccc(F)cc2)CC[C@@H]1C)[C@H]1O[C@]2(C=C[C@@H](O)[C@]3(CC[C@@](C)([C@H]4CC[C@](O)(CC)[C@H](C)O4)O3)O2)[C@H](C)C[C@@H]1C | 4.1 | 2.3 | 2.3 | 19.57 | 20.27 | 6.8 | 6.7 | 2.98 | 0.57 | 11.2 | 45.8 |  |
| COc1cccc2c1C(=O)c1c(O)c3c(c(O)c1C2=O)C[C@@](O)(C(=O)CO)C[C@@H]3O[C@H]1C[C@H](N)[C@H](O)[C@H](C)O1 [DOXORUBICIN] | 0.17 | 0.04 | 6.5 | 0.07 | 12 | 0.27 | 1.8 | 44.5 | 37.94 | 2.82 | 0.5 |  |

The next lines start with results.

| IC50 (LoVo [7]) [µM] | IC50 (HL-60 [9]) [µM] | Compound | IC50 [1] [µM] | Ratio IC50 [2] | Ratio IC50 (HL-60 [3]) | Ratio IC50 [4] | IC50 [5] [µM] | Ratio IC50 (HL-60 [6]) | Ratio IC50 (LoVo [8]) | Ratio IC50 (LoVo [10]) | IC50 (BALB/3T3) [µM] | other results |
| --- | --- | --- | --- | --- | --- | --- | --- | --- | --- | --- | --- | --- |
| 10.7 | 2.7 | CC[C@@H](C(=O)[C@@H](C)[C@@H](O)[C@H](C)[C@@H]1O[C@@H]([C@@H](CC)C(=O)NCCCCNC(=O)[C@H](CC)[C@H]2CC[C@H](C)[C@H]([C@@H](C)[C@H](O)[C@H](C)C(=O)[C@H](CC)[C@H]3O[C@]4(C=C[C@@H](O)[C@]5(CC[C@@](C)([C@H]6CC[C@](O)(CC)[C@H](C)O6)O5)O4)[C@H](C)C[C@@H]3C)O2)CC[C@@H]1C)[C@H]1O[C@]2(C=C[C@@H](O)[C@]3(CC[C@@](C)([C@H]4CC[C@](O)(CC)[C@H](C)O4)O3)O2)[C@H](C)C[C@@H]1C | 3.9 | 5.13 | 7.28 | 1.47 | 13.5 | 4.95 | 0.36 | 1.85 | 19.8 |  |
| 3.9 | 2.8 | CC[C@@H](C(=O)[C@@H](C)[C@@H](O)[C@H](C)[C@@H]1O[C@@H]([C@@H](CC)C(=O)NCCc2ccc(O)c(O)c2)CC[C@@H]1C)[C@H]1O[C@]2(C=C[C@@H](O)[C@]3(CC[C@@](C)([C@H]4CC[C@](O)(CC)[C@H](C)O4)O3)O2)[C@H](C)C[C@@H]1C | 4.3 | 1.34 | 2.05 | 0.83 | 6.9 | 2.48 | 1.1 | 1.47 | 5.7 |  |
| 32.5 | 4.4 | CC[C@@H](C(=O)[C@@H](C)[C@@H](O)[C@H](C)[C@@H]1O[C@@H]([C@@H](CC)C(=O)NCCc2c[nH]cn2)CC[C@@H]1C)[C@H]1O[C@]2(C=C[C@@H](O)[C@]3(CC[C@@](C)([C@H]4CC[C@](O)(CC)[C@H](C)O4)O3)O2)[C@H](C)C[C@@H]1C | 34.8 | 0.99 | 7.79 | 1.04 | 33.1 | 7.46 | 1.07 | 1.06 | 34.5 |  |
| 24.1 | 23.2 | CC[C@@H](C(=O)[C@@H](C)[C@@H](O)[C@H](C)[C@@H]1O[C@@H]([C@@H](CC)C(=O)NCC2COCCOCCOCCOCCO2)CC[C@@H]1C)[C@H]1O[C@]2(C=C[C@@H](O)[C@]3(CC[C@@](C)([C@H]4CC[C@](O)(CC)[C@H](C)O4)O3)O2)[C@H](C)C[C@@H]1C (stereo not given in full) | 8.5 | 3.69 | 1.35 | 1.16 | 27 | 1.16 | 0.35 | 1.3 | 31.3 |  |
| 6.9 | 5.7 | C#CCNC(=O)[C@H](CC)[C@H]1CC[C@H](C)[C@H]([C@@H](C)[C@H](O)[C@H](C)C(=O)[C@H](CC)[C@H]2O[C@]3(C=C[C@@H](O)[C@]4(CC[C@@](C)([C@H]5CC[C@](O)(CC)[C@H](C)O5)O4)O3)[C@H](C)C[C@@H]2C)O1 | 3.9 | 9.6 | 6.47 | 3.29 | 11.3 | 1.97 | 0.56 | 5.4 | 37.1 |  |
